Laboratory results taken from ChEMBL document CHEMBL3124893 (J Med Chem, 2014).

Tests used:
[1] = Antifibrotic activity in C57BL6/J mouse Prox24 cells assessed as inhibition of TGF-beta1-induced COL1A1 mRNA expression incubated for 1 hr followed by TGF-beta1 challenge measured after 6 hrs by real-time PCR analysis; format: functional
Summary of the method: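 mProx24 immortalized proximal tubular cells from C57BL6/J mouse kidneys in DMEM, 10% FCS, 37 °C, 5% CO2. Growth-arrested 24 h in 0.15% FCS. Pretreated 1 h with compound in DMEM/0.15% FCS (DMSO stocks 50, 20, 10, 1 mM), then human TGF-β1 5 ng/mL for 6 h. COL1A1 mRNA expressed relative to TGF-β1 alone (1.0). Mean ± SE of three experiments.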

Adenosine receptor A3 [2] = target: T1, Adenosine receptor A3 (Rattus norvegicus, UniProt P28647); experiment: Displacement of [125I]-I-AB-MECA from rat adenosine A3 receptor expressed in RBL-2H3 cells after 60 mins by gamma counting analysis; format: cell-based
T1 sequence (P28647 whole entry): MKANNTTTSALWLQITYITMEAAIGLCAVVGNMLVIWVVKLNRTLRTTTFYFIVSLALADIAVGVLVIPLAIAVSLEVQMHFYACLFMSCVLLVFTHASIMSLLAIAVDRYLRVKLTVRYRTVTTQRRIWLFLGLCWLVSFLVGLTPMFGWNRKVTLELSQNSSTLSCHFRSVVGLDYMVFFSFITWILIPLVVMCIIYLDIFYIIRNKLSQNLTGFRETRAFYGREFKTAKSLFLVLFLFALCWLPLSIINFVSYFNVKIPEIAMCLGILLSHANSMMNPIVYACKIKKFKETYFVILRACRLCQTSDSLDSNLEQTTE

Adenosine receptor A3 [3] = target: T2, Adenosine receptor A3 (Homo sapiens, UniProt P0DMS8); experiment: Displacement of [125I]-I-AB-MECA from recombinant human adenosine A3 receptor expressed in CHO cells after 60 mins by gamma counting analysis; format: cell-based
T2 sequence (P0DMS8 whole entry): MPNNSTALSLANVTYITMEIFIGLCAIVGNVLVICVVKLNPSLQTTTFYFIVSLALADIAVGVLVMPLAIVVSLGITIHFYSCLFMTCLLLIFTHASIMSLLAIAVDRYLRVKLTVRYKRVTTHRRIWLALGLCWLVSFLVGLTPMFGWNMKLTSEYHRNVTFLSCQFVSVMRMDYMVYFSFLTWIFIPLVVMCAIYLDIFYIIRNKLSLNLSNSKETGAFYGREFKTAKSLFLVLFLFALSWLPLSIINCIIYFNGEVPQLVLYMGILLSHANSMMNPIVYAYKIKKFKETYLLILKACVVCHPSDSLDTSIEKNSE

Adenosine receptor A2a [4] = target: T3, Adenosine receptor A2a (Homo sapiens, UniProt P29274); experiment: Displacement of [3H]-CGS21680 from human adenosine A2A receptor expressed in HEK293 cells after 60 mins by scintillation counting analysis; format: cell-based
Summary of the method: (§1)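 HEK-293 hA2AAR membranes (20 μg) incubated 60 min at 25 °C with 15 nM [3H]CGS21680 and increasing ligand concentrations in 50 mM Tris·HCl pH 7.4, 10 mM MgCl2. Nonspecific binding defined with 10 μM NECA. GF/B filtration, scintillation counting. Ki by Cheng–Prusoff. For weak binders, percent inhibition measured at 10 μM, 3–5 duplicate determinations.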

Adenosine receptor A1 = target: T4, Adenosine receptor A1 (Homo sapiens, UniProt P30542); experiment: Displacement of [3H]-R-PIA from recombinant human adenosine A1 receptor expressed in CHO cells after 60 mins by scintillation counting analysis; format: cell-based
T4 sequence (P30542 whole entry): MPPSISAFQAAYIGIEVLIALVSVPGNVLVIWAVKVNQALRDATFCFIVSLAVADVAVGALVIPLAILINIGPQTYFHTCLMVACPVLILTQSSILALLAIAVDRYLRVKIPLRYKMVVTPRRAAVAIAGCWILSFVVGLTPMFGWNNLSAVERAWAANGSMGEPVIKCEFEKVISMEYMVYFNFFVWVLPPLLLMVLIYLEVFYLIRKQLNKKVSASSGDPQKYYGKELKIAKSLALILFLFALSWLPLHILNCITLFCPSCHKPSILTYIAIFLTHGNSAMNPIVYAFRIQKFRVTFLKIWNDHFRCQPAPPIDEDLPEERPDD

[5] = target: T5, Adenosine receptor A3 (Homo sapiens) (UniProt P0DMS8); experiment: Antagonist activity at recombinant human adenosine A3 receptor expressed in CHO cells assessed as forskolin-induced intracellular cAMP production preincubated for 45 mins followed by forskolin challenge measured after 15 mins by liquid scintillation counting analysis in presence of rolipram and adenosine deaminase relative to NECA; format: functional, cell-based; set-up: scale not given: the % may be the effect or the level left
T5 sequence (whole entry): T2 sequence (P0DMS8 whole entry)
Summary of the method: (§2)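 CHO cells stably expressing hA3AR, plated 24 h, washed in DMEM/50 mM HEPES pH 7.4, treated with agonists and/or test compounds plus rolipram 10 μM and adenosine deaminase 3 U/mL. Forskolin 10 μM added after 45 min, incubation continued 15 min. Lysed in 0.1 M HCl. cAMP quantified by [3H]cAMP (2 nM)–PKA competitive binding, GF/C filtration, scintillation counting. Expressed relative to NECA full agonist (100%). Curves from three determinations.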

[6] = target: T6, Adenosine receptor A1 (Homo sapiens) (UniProt P30542); experiment: Displacement of [3H]-R-PIA from recombinant human adenosine A1 receptor expressed in CHO cells at 10 uM after 60 mins by scintillation counting analysis relative to control; format: cell-based
T6 sequence (whole entry): T4 sequence (P30542 whole entry)

Adenosine receptor A3 [7] = target: T2, Adenosine receptor A3; experiment: (§3) Partial agonist activity at recombinant human adenosine A3 receptor expressed in CHO cells assessed as […] of forskolin-induced intracellular cAMP production preincubated for 45 mins followed by forskolin challenge measured after 15 mins by liquid scintillation counting analysis in presence of rolipram and adenosine deaminase; format: functional, cell-based; summary of the method: as §2
[8] = target: T5, Adenosine receptor A3 (Homo sapiens); experiment: as §3, with “production at 10 uM” for “production”, “deaminase relative to NECA” for “deaminase”; format: functional, cell-based; summary of the method: as §2
[9] = target: T7, Adenosine receptor A2b (Homo sapiens) (UniProt P29275); experiment: Agonist activity at recombinant human adenosine A2B receptor expressed in CHO cells assessed as activation of intracellular cAMP production at 10 uM in presence of rolipram and adenosine deaminase relative to NECA; format: functional, cell-based
T7 sequence (whole entry): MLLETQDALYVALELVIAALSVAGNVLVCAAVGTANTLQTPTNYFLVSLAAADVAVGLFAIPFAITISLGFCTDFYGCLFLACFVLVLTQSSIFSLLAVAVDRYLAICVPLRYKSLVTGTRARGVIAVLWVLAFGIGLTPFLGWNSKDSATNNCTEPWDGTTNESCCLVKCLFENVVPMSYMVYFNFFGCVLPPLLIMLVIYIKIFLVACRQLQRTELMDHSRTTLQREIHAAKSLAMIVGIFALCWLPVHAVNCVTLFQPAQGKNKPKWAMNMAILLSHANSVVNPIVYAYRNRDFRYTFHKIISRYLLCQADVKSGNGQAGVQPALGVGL
Summary of the method: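 CHO cells stably expressing hA2BAR, plated 24 h, washed in DMEM with 50 mM HEPES pH 7.4, then exposed to compounds with rolipram 10 μM and adenosine deaminase 3 U/mL (no forskolin). Lysed in 0.1 M ice-cold HCl. cAMP measured by competitive binding of [3H]cAMP (2 nM) to protein kinase A against a 0–16 pmol standard curve, filtration, scintillation counting.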

Adenosine receptor A2a [10] = target: T3, Adenosine receptor A2a; experiment: Displacement of [3H]-CGS21680 from human adenosine A2A receptor expressed in HEK293 cells at 10 uM after 60 mins by scintillation counting analysis relative to control; format: cell-based; summary of the method: as §1

T3 sequence (P29274 whole entry): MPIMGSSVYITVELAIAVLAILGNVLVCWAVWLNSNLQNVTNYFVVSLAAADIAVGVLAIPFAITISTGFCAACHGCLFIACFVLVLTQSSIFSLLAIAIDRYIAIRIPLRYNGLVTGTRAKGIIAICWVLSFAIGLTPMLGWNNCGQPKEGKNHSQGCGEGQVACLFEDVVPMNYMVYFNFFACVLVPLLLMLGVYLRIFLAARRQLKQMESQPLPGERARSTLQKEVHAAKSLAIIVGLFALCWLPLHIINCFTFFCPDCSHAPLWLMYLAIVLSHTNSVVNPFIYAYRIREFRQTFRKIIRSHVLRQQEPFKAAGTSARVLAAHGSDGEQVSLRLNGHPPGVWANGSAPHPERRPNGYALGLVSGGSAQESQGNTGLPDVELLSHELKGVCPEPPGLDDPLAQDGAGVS

SMILES | IC50 [1] [µM] | Ki (Adenosine receptor A3 [2]) [µM] | Ki (Adenosine receptor A3 [3]) [µM] | Ki (Adenosine receptor A2a [4]) [µM] | Ki (Adenosine receptor A1) [µM] | Activity [5] [%] | inhibition [6] [%] | EC50 (Adenosine receptor A3 [7]) [µM] | max activation [8] [%] | Activity [9] [%] | inhibition (Adenosine receptor A2a [10]) [%]
CCCCC#Cc1nc(NC2CC2)c2ncn([C@H]3[C@H](O)[C@H](O)[C@@H]4C[C@@H]43)c2n1 | 11.8 | 0.039 | 0.0092 | 2.2 | 2.17 | – | – | – | – | – | –
CCCCC#Cc1nc(NC2CCCC2)c2ncn([C@H]3[C@H](O)[C@H](O)[C@@H]4C[C@@H]43)c2n1 | > 50 | 0.058 | 0.16 | 1.76 | 1.58 | – | – | – | – | – | –
CCCCC#Cc1nc(NCc2cccc(Br)c2)c2ncn([C@H]3[C@H](O)[C@H](O)[C@@H]4C[C@@H]43)c2n1 | 10.4 | 0.059 | 0.0086 | 3.15 | – | < 5 | 38 | – | – | – | –
CCCCC#Cc1nc(N)c2ncn([C@H]3[C@H](O)[C@H](O)[C@@H]4C[C@@H]43)c2n1 | 6.12 | 0.065 | 0.0162 | 0.1 | – | – | 29 | – | – | – | –
CCCCC#Cc1nc(NCc2cccc(I)c2)c2ncn([C@H]3[C@H](O)[C@H](O)[C@@H]4C[C@@H]43)c2n1 | 7.88 | 0.026 | 0.012 | 2.53 | – | < 5 | 48 | – | – | – | –
CCCCC#Cc1nc(NC)c2ncn([C@H]3[C@H](O)[C@H](O)[C@@H]4C[C@@H]43)c2n1 | 0.83 | 0.231 | 0.0049 | 7.49 | – | – | 14 | 0.0458 | 29.1 | 15.7 | –
CCCCC#Cc1nc(NCc2cccc(Cl)c2)c2ncn([C@H]3[C@H](O)[C@H](O)[C@@H]4C[C@@H]43)c2n1 | 2.87 | 0.0107 | 0.0078 | 3.31 | – | < 5 | 19 | – | – | – | –
CCCCC#Cc1nc(NCc2cccc(F)c2)c2ncn([C@H]3[C@H](O)[C@H](O)[C@@H]4C[C@@H]43)c2n1 | 3.17 | 0.043 | 0.016 | – | – | – | 21 | – | – | – | 27
CCCCC#Cc1nc(NCC)c2ncn([C@H]3[C@H](O)[C@H](O)[C@@H]4C[C@@H]43)c2n1 | 0.84 | 0.176 | 0.0067 | 2.86 | – | – | 31 | – | – | – | –
